Test results: ChEMBL document CHEMBL4346667 (Eur J Med Chem, 2019)
Active and inactive are the calls of the source. The calls are words filed in the database; no cut-off is given here.

How the values were obtained:
Tubulin (Homo sapiens) [1] = target: T1, Tubulin (Homo sapiens) (UniProt P68371+Q9H4B7+P0DPH7+P68366+Q13509+Q71U36+P04350+Q3ZCM7+P07437+P68363+Q9BQE3+Q6PEY2+Q13885+Q9BVA1+Q9BUF5); assay: Ratio of Kd for PTOX to Kd for test compound for tubulin (unknown origin) by surface plasmon resonance analysis; assay type: protein-complex assay
Summary of the method: (§1)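 SPR binding to immobilised tubulin (up to 800 mDeg) was measured at 25 °C. Compounds were diluted two-fold from 80 to 2.5 µM in PBS with 0.5% DMSO. They were injected at 60 µL/min for 300 s, with PBS containing 0.5% DMSO as running buffer. Kd values came from the titration data.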

MCF7 [2] = assay: Induction of apoptosis in human MCF7 cells at 500 nM after 48 hrs by Annexin V-FITC/propidium iodide staining-based flow cytometric analysis relative to control (reference value: 11.6%); assay type: functional
Summary of the method: (§2)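 MCF7 cells were seeded in 6-well plates and exposed after adhering to graded concentrations for 48 h, in cycles of 6 h on and 6 h off. They were then stained with annexin V (1 µg/mL) and PI (0.5 µg/mL) in Ca2+-enriched binding buffer for 15 min in the dark at room temperature. Flow cytometry recorded 10,000 events, FL1 versus FL2. Apoptosis was taken as early plus late stage, with at least 3 repeats.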

MCF7 [3] = assay: Induction of apoptosis in human MCF7 cells at 50 nM after 48 hrs by Annexin V-FITC/propidium iodide staining-based flow cytometric analysis relative to control (reference value: 11.6%); assay type: functional; summary of the method: as §2
Tubulin (Homo sapiens) [4] = target: T1, Tubulin (Homo sapiens); assay: Inhibition of tubulin polymerization in human HeLa cells assessed as contracted and rounded cells with disordered abnormal spindles and chromosomal misalignment at 500 nM after 24 hrs by immunofluorescence based confocal microscopy; assay type: cell-based
Summary of the method: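 HeLa cells on glass coverslips were treated for 24 h at 25, 250 or 500 nM. They were fixed in 4% paraformaldehyde for 1 h and permeabilised with 0.2% Triton X-100 for 20 min. Cells were imaged by fluorescence and confocal microscopy.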

MRC5 = assay: Antiproliferative activity against human MRC5 cells assessed as reduction in cell viability after 48 hrs by MTT assay; assay type: functional, cell-based; details: MRC5, 48 h
Summary of the method: (§3)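 Cells grown at 37 °C, 5% CO2; HeLa, HepG2, H8, HL7702 in RPMI 1640 + 10% fetal calf serum, others in high-glucose DMEM + 10% fetal calf serum. Log-phase cells seeded at 4000-12000/well by doubling time. Attached cells were given 10-fold dilutions, 100 µM to 10 nM (DMSO 0.1% v/v), for 48 h. MTT (2 mg/mL) 4 h, formazan in DMSO, A492. IC50 from triplicate means.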

MCF7 [5] = assay: Induction of apoptosis in human MCF7 cells at 10 nM after 48 hrs by Annexin V-FITC/propidium iodide staining-based flow cytometric analysis relative to control (reference value: 11.6%); assay type: functional; summary of the method: as §2
MCF7 [6] = assay: Antitumor activity against human MCF7 cells xenografted in BALB/c nude mouse assessed as inhibition of tumor growth at 40 mg/kg administered for a week; assay type: functional
Summary of the method: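 Male BALB/c nude mice, 4 weeks old, 15-20 g. Log-phase MCF-7 cells in DMEM, 0.1 mL of 1×10^6 cells/mL, injected subcutaneously into the hind leg. Calipers twice weekly; at about 90 mm3, groups of 5. Vehicle was isotonic saline plus 0.005% DMSO. Injected at 40 mg/kg for a week; tumour volume recorded daily.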

Tubulin (Homo sapiens) [7] = target: T1, Tubulin (Homo sapiens); assay: Ratio of Kd for colchicine to Kd for test compound for tubulin (unknown origin) by surface plasmon resonance analysis; assay type: protein-complex assay; summary of the method: as §1
A549 = assay: Antiproliferative activity against human A549 cells assessed as reduction in cell viability after 48 hrs by MTT assay; assay type: functional, cell-based; details: A549, 48 h; summary of the method: as §3
HepG2 = assay: Antiproliferative activity against human HepG2 cells assessed as reduction in cell viability after 48 hrs by MTT assay; assay type: functional, cell-based; details: HepG2, 48 h; summary of the method: as §3
Tubulin (Sus scrofa) [8] = target: T2, Tubulin (Sus scrofa) (UniProt P02554+P02550); assay: Inhibition of porcine tubulin assembly assessed as tubulin growth inhibition at 2 uM incubated for 30 min by fluorometric analysis; assay type: protein assay
Summary of the method: (§4)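 This was a centrifugation assay of tubulin assembly. Tubulin was held at 4 °C with 0.9 mM GTP and 6 mM MgCl2, and aggregates were removed at 90000 g for 10 min at 4 °C. Ligands at 0.05–2 µM (1% DMSO) were incubated for 30 min at 37 °C. Supernatants and pellets were diluted 1:5, and tubulin was read fluorometrically (ex 280, em 323) against standards. The 50% inhibitory concentration came from inhibition curves, as the mean of three experiments.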

HMEC = assay: Antiproliferative activity against human HMEC cells assessed as reduction in cell viability after 48 hrs by MTT assay; assay type: functional, cell-based; summary of the method: as §3
HeLa = assay: Antiproliferative activity against human HeLa cells assessed as reduction in cell viability after 48 hrs by MTT assay; assay type: functional, cell-based; summary of the method: as §3
MCF7 [9] = assay: Cell cycle arrest in human MCF7 cells assessed as accumulation of cells at G2/M phase at 250 to 500 nM after 24 hrs by propidium iodide double staining based flow cytometric analysis; assay type: functional
Summary of the method: (§5)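 Log-phase cells seeded in 6-well plates and, once adhered, treated at 10-1000 nM; incubated in cycles of 6 h on/6 h off up to 48 h. Washed in cold PBS, fixed in 70% ethanol at -20 °C for at least 2 days. Stained with PI (50 µg/mL) 30 min on ice in the dark. 10,000 events on FL2-A vs FL2-W; G1/S/G2/M from DNA modelling. At least three repeats.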

[10] = Binding affinity to alpha/beta tubulin complex (unknown origin); set-up: species or system Homo sapiens
Summary of the method: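 SPR assay: tubulin immobilized up to 800 mDeg (response units). Ligands were diluted two-fold from 80 µM to 2.5 µM in PBS with 0.5% (v/v) DMSO and injected at 60 µL/min for 300 s. Running buffer was PBS with 0.5% DMSO, at 25°C.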

[11] = Antiproliferative activity against human H8 cells assessed as reduction in cell viability after 48 hrs by MTT assay; assay type: functional, cell-based; summary of the method: as §3
MCF7 [12] = assay: Antiproliferative activity against human MCF7 cells assessed as reduction in cell viability after 48 hrs by MTT assay; assay type: functional, cell-based; details: MCF7, 48 h; summary of the method: as §3
MCF7 [13] = assay: Induction of apoptosis in human MCF7 cells at 100 nM after 48 hrs by Annexin V-FITC/propidium iodide staining-based flow cytometric analysis relative to control (reference value: 11.6%); assay type: functional; summary of the method: as §2
L02 = assay: Antiproliferative activity against human HL7702 cells assessed as reduction in cell viability after 48 hrs by MTT assay; assay type: functional, cell-based; details: L02, 48 h; summary of the method: as §3
MCF7 [14] = assay: Induction of apoptosis in human MCF7 cells at 250 nM after 48 hrs by Annexin V-FITC/propidium iodide staining-based flow cytometric analysis relative to control (reference value: 11.6%); assay type: functional; summary of the method: as §2
MCF7 [15] = assay: Cell cycle arrest in human MCF7 cells assessed as accumulation of cells at G2/M phase at 100 nM after 24 hrs by propidium iodide double staining based flow cytometric analysis; assay type: functional; summary of the method: as §5
Tubulin = assay: Binding affinity to tubulin (unknown origin) assessed as dissociation constant by SPR analysis; assay type: protein-complex assay, Homo sapiens
Summary of the method: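 Tubulin immobilised to about 800 mDeg. Injected at 60 µL/min for 300 s; PBS with 0.5% DMSO as running buffer. Measured at 25 °C, with dilution-corrected peak areas.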

Tubulin (Sus scrofa) [16] = target: T2, Tubulin (Sus scrofa); assay: Inhibition of porcine tubulin assembly assessed as tubulin growth inhibition incubated for 30 min by fluorometric analysis; assay type: protein assay; summary of the method: as §4

T2 sequence (P02550 whole entry, looked up): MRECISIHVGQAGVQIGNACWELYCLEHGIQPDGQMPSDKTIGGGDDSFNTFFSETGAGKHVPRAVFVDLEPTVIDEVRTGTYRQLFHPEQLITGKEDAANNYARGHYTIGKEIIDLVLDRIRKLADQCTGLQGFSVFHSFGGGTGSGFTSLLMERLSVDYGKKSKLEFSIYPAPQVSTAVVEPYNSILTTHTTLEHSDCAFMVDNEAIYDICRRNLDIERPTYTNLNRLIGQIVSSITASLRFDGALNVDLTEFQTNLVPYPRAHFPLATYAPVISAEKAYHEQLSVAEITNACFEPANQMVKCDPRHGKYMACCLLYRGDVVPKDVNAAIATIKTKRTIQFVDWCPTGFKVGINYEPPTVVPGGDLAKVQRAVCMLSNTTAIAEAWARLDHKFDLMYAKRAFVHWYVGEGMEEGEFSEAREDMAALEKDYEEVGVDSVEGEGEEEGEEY
T2 sequence (P02554 whole entry, looked up): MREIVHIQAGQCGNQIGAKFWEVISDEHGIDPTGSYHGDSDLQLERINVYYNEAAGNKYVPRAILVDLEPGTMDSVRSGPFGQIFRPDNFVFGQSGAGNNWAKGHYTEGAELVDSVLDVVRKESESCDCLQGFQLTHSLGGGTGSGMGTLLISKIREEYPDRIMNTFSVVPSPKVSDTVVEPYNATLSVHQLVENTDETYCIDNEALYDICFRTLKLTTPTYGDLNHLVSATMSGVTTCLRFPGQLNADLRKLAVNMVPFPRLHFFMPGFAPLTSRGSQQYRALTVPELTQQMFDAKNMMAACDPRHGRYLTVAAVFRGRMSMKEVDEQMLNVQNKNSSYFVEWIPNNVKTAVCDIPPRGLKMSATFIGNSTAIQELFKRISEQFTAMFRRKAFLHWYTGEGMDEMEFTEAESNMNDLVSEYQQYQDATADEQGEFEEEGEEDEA

`COc1cc([C@@H]2c3cc4c(cc3[C@@H](Nc3ccc5cc[nH]c5c3)[C@H]3COC(=O)[C@H]23)OCO4)cc(OC)c1OC` showed a Ratio (Tubulin (Homo sapiens) [1]) of 2.7, an Activity (MCF7 [2]) of 94.9% and an Activity (MCF7 [3]) of 20.1%. The inhibition (Tubulin (Homo sapiens) [4]) was “Active”, the IC50 (MRC5) was 69100 nM and the Activity (MCF7 [5]) was 10.5%. For the same compound, the inhibition in vivo at 40 mg/kg (MCF7 [6]) was 89.6%, the Ratio (Tubulin (Homo sapiens) [7]) was 2.2 and the IC50 (A549) was 80 nM. For the same compound, the IC50 (HepG2) was 100 nM, the inhibition (Tubulin (Sus scrofa) [8]) was 88% and the IC50 (HMEC) was 61600 nM. It also gave an IC50 (HeLa) of 80 nM, an Activity (MCF7 [9]) of 90% and a Ki [10] of 10 nM. The IC50 [11] was 84500 nM, the IC50 (MCF7 [12]) was 70 nM and the Activity (MCF7 [13]) was 93.5%. The IC50 (L02) was 94600 nM, the Activity (MCF7 [14]) was 92.4 - 93% and the Activity (MCF7 [15]) was 50%. The Kd (Tubulin) was 8100 nM and the GI50 (Tubulin (Sus scrofa) [16]) was under 100 nM.
